Some results are limits rather than exact numbers.

41 molecules from ChEMBL document CHEMBL1153929, “Exploration and synthesis of curcumin analogues with improved structural stability both in vitro and in vivo as cytotoxic agents” (Bioorg Med Chem, 2009) can be followed below.

For data set [1], the system named is HeLa. As to the kind of experiment: Cytotoxicity against human HeLa cells after 72 hrs by MTT assay. It is filed as functional, cell-based. A digest of the protocol: (§1)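 Cells were plated at 5000 per well in 1640 medium with 5% heat-inactivated calf serum and penicillin/streptomycin, at 37 °C and 5% CO2. After 24 h, compounds in DMSO were added at final 100, 33.3, 11.1 and 3.7 µg/ml for 72 h. MTT (5 mg/ml in 0.9% NaCl) was then added for 3 h, the formazan dissolved in DMSO, and absorbance read at 570 nm.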
(Tetrazolium assays rely on reduction of a dye to a coloured formazan, in cell work by metabolically active cells.)

For data set [2], the system named is KB (human). As to the kind of experiment: Cytotoxicity against human KB cells after 72 hrs by MTT assay.
The nature of data set [3]: Hydrolytic stability assessed as compound degradation at 2 mg in sodium dihydrogen phosphate buffered 0.3% sodium carboxymethylcellulose solution at pH 7.4 after 45 hrs by HPLC. In kind it is physicochemical. The conditions noted are these: read-out: Activity. An outline of the steps: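 2 mg of sample was vortexed into 1 ml of 0.3% (w/v) CMCNa solution in phosphate buffer at pH 7.4 and kept in the dark at 37 °C. HPLC peak areas were recorded. Degradation = (area at 0 h − area at end time) / area at 0 h × 100%.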

Data set [4] in a line: Cytotoxicity against human LS 174T cells after 72 hrs by MTT assay. The settings on record: LS174T. In kind it is functional, cell-based. An outline of the steps: as §1
For data set [5], the system named is PC-3. In words: Cytotoxicity against human PC3 cells after 72 hrs by MTT assay. The conditions noted are these: PC-3, 72 h. It is filed as functional, cell-based. An outline of the steps: as §1
For data set [6], the system named is HL-60 (human). In words: Cytotoxicity against human HL60 cells after 72 hrs by MTT assay. The conditions noted are these: HL-60, 72 h.
Data set [7] relates to BGC-823. In words: Cytotoxicity against human BGC823 cells after 72 hrs by MTT assay. In kind it is functional, cell-based. The conditions noted are these: BGC-823, 72 h. A digest of the protocol:
as §1

With `O=C1/C(=C/c2ccccc2C(F)(F)F)CCC/C1=C\c1ccccc1C(F)(F)F`, the IC50 (commonly the concentration that inhibits the measured activity by half) in data set [1] was determined as 46.3 µM; in data set [2], 54 µM. In addition, in data set [3], the degraded at 45 h came out at 0%.

Consider `O=C1/C(=C/c2cccc(Br)c2)CCC/C1=C\c1cccc(Br)c1`, for which the IC50 in data set [1] was found to be 15.7 µM; in data set [2] it was 15.9 µM; in data set [4] it was 11.5 µM. In addition, the degraded at 45 h in data set [3] was determined as 0%.

With `O=C(/C=C/c1ccc(F)cc1)/C=C/c1ccc(F)cc1`, the IC50 in data set [5] turned out to be 15.2 µM; in data set [2] it was 94.6 µM; in data set [4] it was 98.8 µM. Further, in data set [3], the degraded at 45 h was 0%.

For the molecule `O=C1/C(=C/c2cccs2)CCC/C1=C\c1cccs1` [TENYLIDONE], half-maximal inhibition in data set [2] (IC50) was put at 86 µM. Also, the degraded at 45 h in data set [3] was 0%.

In data set [2], `CC(C)(C)c1ccc(/C=C2\CCC/C(=C\c3ccc(C(C)(C)C)cc3)C2=O)cc1` yielded a half-maximal inhibitory concentration (IC50) of 78.9 µM. In data set [3], the degraded at 45 h was 0%.

As to `COc1cc(/C=C2\CC/C(=C\c3cc(OC)c(OC)c(OC)c3)C2=O)cc(OC)c1OC`, the degraded at 45 h in data set [3] is 0%.

In turn, `C=CCOc1ccc(/C=C2\CCC/C(=C\c3ccc(OCC=C)c(OC)c3)C2=O)cc1OC` registered an IC50 in data set [2] of 102 µM. Further, in data set [3], the degraded at 45 h was 0%.

Consider `O=C1/C(=C/c2ccccc2Cl)CC/C1=C\c1ccccc1Cl`, for which the IC50 in data set [2] was 96 µM; in data set [6], 87.2 µM. Further, in data set [3], the degraded at 45 h amounted to 0%.

`COc1cccc(/C=C2\CC/C(=C\c3cccc(OC)c3OC)C2=O)c1OC` displayed an IC50 in data set [1] of 249 µM. For the same molecule, the degraded at 45 h in data set [3] is 0%.

`O=C1/C(=C/c2ccccc2Br)CCC/C1=C\c1ccccc1Br` gave an IC50 in data set [2] of 55.3 µM. In addition, the degraded at 45 h in data set [3] stood at 0%.

With `O=C(/C=C/c1ccc(Br)o1)/C=C/c1ccc(Br)o1`, the IC50 in data set [5] was 34.3 µM; in data set [1], 16.8 µM; in data set [7] it was 30.9 µM; in data set [2], 24.5 µM; in data set [4], 58.8 µM. For the same molecule, in data set [3], the degraded at 45 h stood at 0%.

As for `CN(C)c1ccc(/C=C2\CC/C(=C\c3ccc(N(C)C)cc3)C2=O)cc1`, in data set [3], the degraded at 45 h worked out at 0%.

`O=C1/C(=C/c2ccc(Br)s2)CC/C1=C\c1ccc(Br)s1` returned an IC50 in data set [4] of 9 µM. In addition, the degraded at 45 h in data set [3] was 0%.

The molecule `O=C1/C(=C/c2ccc(F)cc2)CC/C1=C\c1ccc(F)cc1` showed an IC50 in data set [1] of 1.2 µM. For the same molecule, the degraded at 45 h in data set [3] amounted to 0%.

Regarding `C=CCOc1cc(/C=C2\CC/C(=C\c3ccc(OC)c(OCC=C)c3)C2=O)ccc1OC`, in data set [7], the IC50 worked out at 32.6 µM. Further, in data set [3], the degraded at 45 h was found to be 0%.

For `COc1cccc(/C=C2\CCC/C(=C\c3cccc(OC)c3OC)C2=O)c1OC`, the results for the IC50 in data set [7], in data set [2] and in data set [4] were 55.3 µM, 179 µM and 84.5 µM, respectively. In data set [3], the degraded at 45 h turned out to be 0%.

In the case of `Cc1ccc(/C=C2\CCC/C(=C\c3ccc(C)s3)C2=O)s1`, the IC50 in data set [5] was found to be 77.6 µM; in data set [2] it was 249 µM. For the same molecule, in data set [3], the degraded at 45 h stood at 0%.

As to `Cc1ccc(C)c(/C=C2\CCC/C(=C\c3cc(C)ccc3C)C2=O)c1`, in data set [2], the IC50 stood at 35.3 µM. Besides, the degraded at 45 h in data set [3] was determined as 0%.

Turning to `O=C1/C(=C/c2ccccc2C(F)(F)F)CC/C1=C\c1ccccc1C(F)(F)F`, the IC50 was less than 9.34 µM in data set [2] and 213 µM in data set [4]. For the same molecule, the degraded at 45 h in data set [3] worked out at 0%.

`O=C(/C=C/c1ccccc1Cl)/C=C/c1ccccc1Cl`: the results for the IC50 in data set [2] and in data set [6] were 59 µM and 8.6 µM, respectively. For the same molecule, the degraded at 45 h in data set [3] came to 0%.

`C=CCOc1ccc(/C=C/C(=O)/C=C/c2ccc(OCC=C)cc2)cc1`: in data set [6], half-maximal inhibition (IC50) was put at 64.6 µM. Besides, the degraded at 45 h in data set [3] was 0%.

Take `O=C(/C=C/C=C/c1ccccc1)/C=C/C=C/c1ccccc1`: in data set [6], half-maximal inhibition (IC50) required 36.5 µM. For the same molecule, the degraded at 45 h in data set [3] came to 0%.

As for `O=C(/C=C/c1ccc(OC2CCCCO2)cc1)/C=C/c1ccc(OC2CCCCO2)cc1` (configuration not stated), the IC50 amounted to 43.4 µM in data set [5] and 0.3 µM in data set [6]. Also, the degraded at 45 h in data set [3] came to 0%.

For the molecule `O=C1/C(=C/c2ccc(OC3CCCCO3)cc2)CC/C1=C\c1ccc(OC2CCCCO2)cc1` (configuration not stated), the half-maximal inhibitory concentration (IC50) in data set [1] worked out at 39.1 µM. Also, the degraded at 45 h in data set [3] was 0%.

In the case of `COc1ccccc1/C=C1\CC/C(=C\c2ccccc2OC)C1=O`, the IC50 in data set [5] is 5.3 µM; in data set [6] it was 2.3 µM. Besides, the degraded at 45 h in data set [3] was determined as 0%.

On to `O=C1/C(=C/c2ccc(Br)o2)CCC/C1=C\c1ccc(Br)o1`, for which the IC50 in data set [5] is 21.8 µM; in data set [6] it was 65.8 µM. Besides, the degraded at 45 h in data set [3] is 0%.

Take `O=C1/C(=C/c2ccc(OC3CCCCO3)cc2)CCC/C1=C\c1ccc(OC2CCCCO2)cc1` (configuration not stated): the IC50 in data set [4] stood at 3.9 µM; in data set [6], 134 µM. Also, the degraded at 45 h in data set [3] was determined as 0%.

For `O=C(/C=C/c1ccccc1C(F)(F)F)/C=C/c1ccccc1C(F)(F)F`, the IC50 was 0.35 µM in data set [5], less than 3.7 µM in data set [2] and less than 10 µM in data set [6]. In addition, the degraded at 45 h in data set [3] is 0%.

For `COc1cc(/C=C2\CCC/C(=C\c3cc(OC)c(OC)c(OC)c3)C2=O)cc(OC)c1OC`, the IC50 in data set [5] came to 22.7 µM; in data set [1] it was 27.5 µM; in data set [2], 117 µM; in data set [6], 29.3 µM. In addition, the degraded at 45 h in data set [3] came out at 0%.

Consider `Cc1ccsc1/C=C/C(=O)/C=C/c1sccc1C`, for which the IC50 in data set [5] was 138 µM. For the same molecule, in data set [3], the degraded at 45 h came to 0%.

Regarding `O=C1/C(=C/C=C/c2ccccc2)CC/C1=C\C=C\c1ccccc1`, in data set [5], the IC50 was 117 µM. Further, the degraded at 45 h in data set [3] worked out at 0%.

In the case of `O=C1/C(=C/c2ccc3ccccc3c2)CC/C1=C\c1ccc2ccccc2c1`, 38.1 µM corresponded to half-maximal inhibition in data set [7] (IC50). In data set [3], the degraded at 45 h was found to be 0%.

On to `O=C(/C=C/c1ccc(O)cc1)/C=C/c1ccc(O)cc1`, for which the IC50 in data set [5] came out at 48.9 µM; in data set [1], 217 µM; in data set [2], 41.5 µM. In data set [3], the degraded at 45 h worked out at 0%.

For the molecule `Cn1cccc1/C=C1\CCC/C(=C\c2cccn2C)C1=O`, in data set [2], the IC50 worked out at 2.3 µM. Moreover, the degraded at 45 h in data set [3] was determined as 0%.

For `COc1ccccc1/C=C/C(=O)/C=C/c1ccccc1OC`, the IC50 in data set [1] was 161 µM; in data set [2] it was less than 12.6 µM; in data set [6], less than 12.6 µM. Further, the degraded at 45 h in data set [3] was determined as 0%.

The molecule `O=C1/C(=C/c2ccc3c(c2)OCO3)CC/C1=C\c1ccc2c(c1)OCO2` displayed an IC50 in data set [6] of 225 µM. For the same molecule, the degraded at 45 h in data set [3] was found to be 0%.

With `COc1cc(/C=C/C(=O)/C=C/c2cc(OC)c(OC)c(OC)c2)cc(OC)c1OC`, the IC50 in data set [5] amounted to 8.8 µM; in data set [1], 95 µM; in data set [2], 98.7 µM; in data set [4], 148 µM. Moreover, the degraded at 45 h in data set [3] came out at 0%.

In data set [2], `C=CCOc1ccc(/C=C2\CCC/C(=C\c3ccc(OCC=C)cc3)C2=O)cc1` showed an IC50 of 85.3 µM. Moreover, the degraded at 45 h in data set [3] turned out to be 0%.

In turn, `CCOc1ccc(/C=C2\CC/C(=C\c3ccc(OCC)cc3)C2=O)cc1` gave an IC50 in data set [1] of 24 µM. For the same molecule, the degraded at 45 h in data set [3] came out at 0%.

With `CCOc1ccc(/C=C2\CCC/C(=C\c3ccc(OCC)cc3)C2=O)cc1`, the IC50 amounted to 5.6 µM in data set [4] and 85.8 µM in data set [6]. For the same molecule, the degraded at 45 h in data set [3] came out at 0%.

The molecule `Cn1cccc1/C=C1\CC/C(=C\c2cccn2C)C1=O` showed an IC50 in data set [4] of 9.2 µM. Also, the degraded at 45 h in data set [3] is 0%.
